Results as given in ChEMBL document CHEMBL5303300, “EUbOPEN Chemogenomics Library - Multiplex” (2023).
Values joined by “and” are separate entries in the source; they are usually repeats but may differ in a detail not shown here. Equal entries are not always repeated.

Tested on: Fibroblast
Experiment: Multiplex assay against human fibroblast
Assay type: toxicity, cell-based
Settings: number of replicates 2
Outline: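 Values for tubulin, mitochondrial-mass and membrane-permeability phenotypes are per cents of cells with healthy nuclei. These cells were identified by CellPathfinder machine-learning gating of live cells that had been stained at seeding with Hoechst33342, BioTracker Green Microtubule Cytoskeleton Dye, MitoTracker Red and Annexin V Alexa Fluor 680 and imaged on a CQ1 microscope at 37°C and 5% CO2 after compound addition. The gating first set Hoechst high-intensity objects apart from normal cells, then split normal cells into healthy, pyknosed or fragmented nuclei, and pyknosed cells into mitotic or apoptotic.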

[1] = 12 h, 1 µM, compound concentration 1 uM
[2] = 12 h, 10 µM, compound concentration 10 uM
[3] = 24 h, 1 µM, compound concentration 1 uM
[4] = 24 h, 10 µM, compound concentration 10 uM
[5] = 48 h, 1 µM, compound concentration 1 uM
[6] = 48 h, 10 µM, compound concentration 10 uM

## O=C(Nc1ccnc(NC(=O)C2CC2)c1)c1c(Cl)cccc1Cl
[1]
  Population Apoptotic (%): 47% and 27%
  Population Fragmented Nuclei (%): 6% and 9%
  Population Healthy Nuclei (%): 65% and 67%
  Population Hoechst High Intensity Objects (%): 0%
  Population Membrane Permeable-Phenotype (%): 5% and 7%
  Population Mitochondria Different-Phenotype (%): 0%
  Population Mitotic Cells (%): 52% and 72%
  Population Normal (%): 100%
  Population Pyknosed Nuclei (%): 27% and 23%
  Population Tubulin-Different-Phenotype (%): 9% and 6%
  Total Cell Count: 145 and 189
[2]
  Population Apoptotic (%): 55% and 72%
  Population Fragmented Nuclei (%): 9% and 14%
  Population Healthy Nuclei (%): 78% and 77%
  Population Hoechst High Intensity Objects (%): 0%
  Population Membrane Permeable-Phenotype (%): 2%
  Population Mitochondria Different-Phenotype (%): 0%
  Population Mitotic Cells (%): 44% and 27%
  Population Normal (%): 100%
  Population Pyknosed Nuclei (%): 11% and 8%
  Population Tubulin-Different-Phenotype (%): 7% and 6%
  Total Cell Count: 244 and 215
[3]
  Population Apoptotic (%): 60% and 48%
  Population Fragmented Nuclei (%): 13% and 7%
  Population Healthy Nuclei (%): 60% and 70%
  Population Hoechst High Intensity Objects (%): 0%
  Population Membrane Permeable-Phenotype (%): 7%
  Population Mitochondria Different-Phenotype (%): 1% and 0%
  Population Mitotic Cells (%): 40% and 51%
  Population Normal (%): 100%
  Population Pyknosed Nuclei (%): 26% and 21%
  Population Tubulin-Different-Phenotype (%): 14% and 9%
  Total Cell Count: 150 and 188
[4]
  Population Apoptotic (%): 59% and 70%
  Population Fragmented Nuclei (%): 8% and 17%
  Population Healthy Nuclei (%): 82% and 74%
  Population Hoechst High Intensity Objects (%): 0%
  Population Membrane Permeable-Phenotype (%): 2% and 3%
  Population Mitochondria Different-Phenotype (%): 0%
  Population Mitotic Cells (%): 40% and 29%
  Population Normal (%): 99%
  Population Pyknosed Nuclei (%): 9% and 8%
  Population Tubulin-Different-Phenotype (%): 4% and 8%
  Total Cell Count: 232 and 213
[5]
  Population Apoptotic (%): 67% and 60%
  Population Fragmented Nuclei (%): 17% and 16%
  Population Healthy Nuclei (%): 53% and 65%
  Population Hoechst High Intensity Objects (%): 0%
  Population Membrane Permeable-Phenotype (%): 4% and 6%
  Population Mitochondria Different-Phenotype (%): 0%
  Population Mitotic Cells (%): 32% and 40%
  Population Normal (%): 99% and 100%
  Population Pyknosed Nuclei (%): 28% and 17%
  Total Cell Count: 170 and 199
[6]
  Population Apoptotic (%): 56% and 44%
  Population Fragmented Nuclei (%): 9% and 24%
  Population Healthy Nuclei (%): 81% and 71%
  Population Hoechst High Intensity Objects (%): 0%
  Population Membrane Permeable-Phenotype (%): 2% and 1%
  Population Mitochondria Different-Phenotype (%): 0%
  Population Mitotic Cells (%): 43% and 55%
  Population Normal (%): 100%
  Population Pyknosed Nuclei (%): 9% and 3%
  Population Tubulin-Different-Phenotype (%): 10% and 8%
  Total Cell Count: 239 and 229

## Cc1cn(CCN2CCN(c3ccccc3-c3cc(C#N)cc(C(=O)NCCCN4CCCC4)c3)CC2)c2ccccc12
[1]
  Population Apoptotic (%): 16% and 47%
  Population Fragmented Nuclei (%): 13% and 14%
  Population Healthy Nuclei (%): 70% and 63%
  Population Hoechst High Intensity Objects (%): 0%
  Population Membrane Permeable-Phenotype (%): 10% and 8%
  Population Mitochondria Different-Phenotype (%): 1% and 5%
  Population Mitotic Cells (%): 83% and 52%
  Population Normal (%): 100%
  Population Pyknosed Nuclei (%): 16% and 21%
  Population Tubulin-Different-Phenotype (%): 41% and 35%
  Total Cell Count: 222 and 214
[2]
  Population Apoptotic (%): 40% and 37%
  Population Fragmented Nuclei (%): 28% and 31%
  Population Healthy Nuclei (%): 51% and 56%
  Population Hoechst High Intensity Objects (%): 0%
  Population Membrane Permeable-Phenotype (%): 7% and 5%
  Population Mitochondria Different-Phenotype (%): 20% and 17%
  Population Mitotic Cells (%): 59% and 62%
  Population Normal (%): 100%
  Population Pyknosed Nuclei (%): 19% and 12%
  Population Tubulin-Different-Phenotype (%): 82% and 83%
  Total Cell Count: 248 and 358
[3]
  Population Apoptotic (%): 33% and 60%
  Population Fragmented Nuclei (%): 14% and 20%
  Population Healthy Nuclei (%): 73% and 65%
  Population Hoechst High Intensity Objects (%): 0%
  Population Membrane Permeable-Phenotype (%): 5% and 3%
  Population Mitochondria Different-Phenotype (%): 3% and 10%
  Population Mitotic Cells (%): 66% and 39%
  Population Normal (%): 100%
  Population Pyknosed Nuclei (%): 11% and 13%
  Population Tubulin-Different-Phenotype (%): 37% and 33%
  Total Cell Count: 209 and 243
[4]
  Population Apoptotic (%): 81% and 82%
  Population Fragmented Nuclei (%): 17% and 27%
  Population Healthy Nuclei (%): 57% and 55%
  Population Hoechst High Intensity Objects (%): 0%
  Population Membrane Permeable-Phenotype (%): 2%
  Population Mitochondria Different-Phenotype (%): 51% and 58%
  Population Mitotic Cells (%): 18% and 17%
  Population Normal (%): 99%
  Population Pyknosed Nuclei (%): 25% and 17%
  Population Tubulin-Different-Phenotype (%): 93% and 88%
  Total Cell Count: 197 and 332
[5]
  Population Apoptotic (%): 44% and 76%
  Population Fragmented Nuclei (%): 19% and 24%
  Population Healthy Nuclei (%): 77% and 70%
  Population Hoechst High Intensity Objects (%): 0%
  Population Membrane Permeable-Phenotype (%): 2% and 3%
  Population Mitochondria Different-Phenotype (%): 0% and 3%
  Population Mitotic Cells (%): 55% and 23%
  Population Normal (%): 100% and 99%
  Population Pyknosed Nuclei (%): 3% and 5%
  Population Tubulin-Different-Phenotype (%): 23% and 17%
  Total Cell Count: 241 and 237
[6]
  Population Apoptotic (%): 95%
  Population Fragmented Nuclei (%): 9% and 17%
  Population Healthy Nuclei (%): 46% and 62%
  Population Hoechst High Intensity Objects (%): 1% and 0%
  Population Membrane Permeable-Phenotype (%): 6% and 1%
  Population Mitochondria Different-Phenotype (%): 75% and 67%
  Population Mitotic Cells (%): 4%
  Population Normal (%): 98% and 99%
  Population Pyknosed Nuclei (%): 43% and 19%
  Population Tubulin-Different-Phenotype (%): 93% and 91%
  Total Cell Count: 144 and 240
